Results reported in ChEMBL document CHEMBL1687813 (Antimicrob Agents Chemother, 2010).
Values after ≈ are worked out from the molar mass of the structure shown. Active and inactive are the calls of the source. The calls are words filed in the database; no cut-off is given here.

Tests used:
[1] = molecular target: T1, Nicotinamidase/pyrazinamidase (Mycolicibacterium smegmatis) (UniProt Q9ZHK8); assay: Activity of PzaA in Mycobacterium smegmatis mc27038 assessed as compound turnover per ml of microbial cells after 30 mins by […] analysis
T1 sequence (whole entry): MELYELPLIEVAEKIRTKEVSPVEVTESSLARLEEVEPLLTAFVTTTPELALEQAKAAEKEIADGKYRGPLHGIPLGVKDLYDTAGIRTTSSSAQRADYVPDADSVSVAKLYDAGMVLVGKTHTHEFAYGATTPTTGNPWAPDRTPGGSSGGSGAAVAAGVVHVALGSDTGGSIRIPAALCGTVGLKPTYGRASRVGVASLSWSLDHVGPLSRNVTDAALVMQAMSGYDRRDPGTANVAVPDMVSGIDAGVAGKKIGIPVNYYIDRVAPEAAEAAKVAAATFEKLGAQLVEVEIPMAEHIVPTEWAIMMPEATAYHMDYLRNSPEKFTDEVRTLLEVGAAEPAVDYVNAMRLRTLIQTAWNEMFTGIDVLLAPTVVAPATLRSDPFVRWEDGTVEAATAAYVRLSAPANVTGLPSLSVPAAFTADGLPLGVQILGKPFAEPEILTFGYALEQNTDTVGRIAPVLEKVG
In short: (§1)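 Whole-cell colorimetric amidase assay: log-phase cells were pelleted and resuspended in sterile water with 0.05% tyloxapol. Substrate (PZA or 5-Cl PZA) was added to 2 mM at 37°C with shaking and sampled at intervals. Clarified aliquots received ferrous ammonium sulfate (20 mM final), stood 30 min at 4°C, were re-spun, and were read at OD468. Extinction coefficients were 0.68 (PA) and 0.47 (5-Cl PA) per mM. Activity is nmol/min per ml of cells (OD600).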

[2] = test system: Mycolicibacterium smegmatis; assay: Inhibition of Fatty acid synthase type 1 in Mycobacterium smegmatis mc2155 at 2.5 mg/ml after 2 hrs by HPLC
In short: (§2)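 FAS I activity: mid-log cells (OD600 0.5) were resuspended to OD600 0.2 in 7H9 with 0.2% dextrose and 0.05% tyloxapol, pH 5.1, plus 2.5 mg/ml PZA, for 2 h at 37°C. They were pulsed with [1-14C]acetate (1 μCi/ml) for a further 2 h. Lipids were extracted, saponified, and derivatized to p-bromophenacyl esters. 14C-palmitate was quantified by reverse-phase HPLC.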

[3] = test system: Mycolicibacterium smegmatis; assay: Antimicrobial activity against Mycobacterium smegmatis mc27036 harboring deltaMSMEG_1090 from Mycobacterium smegmatis mc22612 after 48 hrs by broth microdilution method; type: functional; conditions: mc27036, 48 h
In short: (§3)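 Broth MIC: exponentially growing cells were diluted to 10^6 CFU/ml in supplemented 7H9 across a range of PZA or 5-Cl PZA concentrations. Medium was adjusted to pH 5.2 where indicated. Cultures were incubated 2 days at 37°C. The MIC is the lowest concentration preventing visible growth. Plasmid-borne amidases were induced with 50 ng/ml anhydrotetracycline.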

[4] = test system: Mycobacterium tuberculosis; assay: Antimicrobial activity against Mycobacterium tuberculosis H37Ra after 11 days by broth microdilution method at pH 6; type: functional; conditions: 264 h
In short: (§4)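 Tubercle bacilli were diluted to 10^6 CFU/ml in supplemented 7H9 containing graded PZA or 5-Cl PZA, at pH 6.0 or neutral pH 6.8. Cultures were incubated 11 days at 37°C. The MIC is the lowest concentration blocking visible growth. Integrated amidase constructs were induced with 50 ng/ml anhydrotetracycline.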

[5] = molecular target: T1, Nicotinamidase/pyrazinamidase (Mycolicibacterium smegmatis); assay: Activity of PzaA in Mycobacterium smegmatis mc22612 assessed as compound turnover per ml of microbial cells after 30 mins by […] analysis
[6] = molecular target: T2, PYRAZINAMIDASE/NICOTINAMIDAS PNCA (PZase) (Mycobacterium tuberculosis) (UniProt Q50575); assay: Activity of PncA in Mycobacterium tuberculosis H37Ra assessed as compound turnover per ml of microbial cells after 30 mins by […] analysis; in short: as §1
T2 sequence (whole entry): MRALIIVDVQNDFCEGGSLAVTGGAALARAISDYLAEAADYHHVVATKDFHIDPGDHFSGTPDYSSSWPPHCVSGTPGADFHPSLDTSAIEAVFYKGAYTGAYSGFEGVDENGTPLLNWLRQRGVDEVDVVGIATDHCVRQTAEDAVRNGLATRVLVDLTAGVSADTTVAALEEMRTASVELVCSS

[7] = test system: Mycolicibacterium smegmatis; assay: Inhibition of Fatty acid synthase type 1 in Mycobacterium smegmatis mc27031 at 2.5 mg/ml after 2 hrs by HPLC; in short: as §2
[8] = test system: Mycobacterium tuberculosis; assay: Antimicrobial activity against Mycobacterium tuberculosis H37Ra after 11 days by broth microdilution method at pH 6.8; type: functional; conditions: 264 h; in short: as §4
[9] = test system: Mycolicibacterium smegmatis; assay: Antimicrobial activity against Mycobacterium smegmatis mc27038 harboring attBL5::Ptc::pzaAMsmeg from Mycobacterium smegmatis mc2155 after 48 hrs by broth microdilution method; type: functional; conditions: mc27038, 48 h; in short: as §3
[10] = test system: Mycolicibacterium smegmatis; assay: Antimicrobial activity against 5-Cl PZA-resistant Mycobacterium smegmatis mc22612after 48 hrs by broth microdilution method; type: functional; conditions: mc22612, 48 h
[11] = molecular target: T1, Nicotinamidase/pyrazinamidase (Mycolicibacterium smegmatis); assay: Activity of PzaA in Mycobacterium smegmatis mc27037 assessed as compound turnover per ml of microbial cells after 30 mins by […] analysis; in short: as §1
[12] = molecular target: T1, Nicotinamidase/pyrazinamidase (Mycolicibacterium smegmatis); assay: Activity of PzaA in Mycobacterium smegmatis mc27034 assessed as compound turnover per ml of microbial cells after 30 mins by […] analysis; in short: as §1
[13] = test system: Mycolicibacterium smegmatis; assay: Antimicrobial activity against 5-Cl-PZA-resistant Mycobacterium smegmatis mc27037 after 48 hrs by broth microdilution method; type: functional; conditions: mc27037, 48 h; in short: as §3
[14] = test system: Mycolicibacterium smegmatis; assay: Antimicrobial activity against Mycobacterium smegmatis mc27031 harboring MSMEG_1088::magellan4 after 48 hrs by broth microdilution method; type: functional; conditions: mc27031, 48 h; in short: as §3
[15] = test system: Mycolicibacterium smegmatis; assay: Antimicrobial activity against Mycobacterium smegmatis mc27034 harboring deltaMSMEG_1090 from Mycobacterium smegmatis mc27031 after 48 hrs by broth microdilution method; type: functional; conditions: mc27034, 48 h; in short: as §3
[16] = molecular target: T1, Nicotinamidase/pyrazinamidase (Mycolicibacterium smegmatis); assay: Activity of PzaA in Mycobacterium smegmatis mc27036 assessed as compound turnover per ml of microbial cells after 30 mins by […] analysis; in short: as §1
[17] = molecular target: T1, Nicotinamidase/pyrazinamidase (Mycolicibacterium smegmatis); assay: Activity of PzaA in Mycobacterium smegmatis mc27031 assessed as compound turnover per ml of microbial cells after 30 mins by […] analysis; in short: as §1
[18] = test system: Mycolicibacterium smegmatis; assay: Antimicrobial activity against Mycobacterium smegmatis mc27035 harboring deltaMSMEG_1090 from Mycobacterium smegmatis mc2155 after 48 hrs by broth microdilution method; type: functional; conditions: mc27035, 48 h; in short: as §3
[19] = test system: Mycolicibacterium smegmatis; assay: Antimicrobial activity against Mycobacterium smegmatis mc27032 harboring deltaMSMEG_1088 from Mycobacterium smegmatis mc2155 after 48 hrs by broth microdilution method; type: functional; conditions: mc27032, 48 h; in short: as §3
[20] = molecular target: T1, Nicotinamidase/pyrazinamidase (Mycolicibacterium smegmatis); assay: Activity of PzaA in Mycobacterium smegmatis mc27035 assessed as compound turnover per ml of microbial cells after 30 mins by […] analysis; in short: as §1
[21] = molecular target: T1, Nicotinamidase/pyrazinamidase (Mycolicibacterium smegmatis); assay: Activity of PzaA in Mycobacterium smegmatis mc2155 assessed as compound turnover per ml of microbial cells after 30 mins by […] analysis
[22] = molecular target: T1, Nicotinamidase/pyrazinamidase (Mycolicibacterium smegmatis); assay: Activity of PzaA in Mycobacterium smegmatis mc27032 assessed as compound turnover per ml of microbial cells after 30 mins by […] analysis; in short: as §1
[23] = test system: Mycolicibacterium smegmatis; assay: Antimicrobial activity against Mycobacterium smegmatis mc2155 after 48 hrs by broth microdilution method; type: functional; conditions: mc2155, 48 h
[24] = test system: Mycolicibacterium smegmatis; assay: Inhibition of Fatty acid synthase type 1 in Mycobacterium smegmatis mc27031 at 1500 ug/ml after 2 hrs by HPLC
[25] = test system: Mycolicibacterium smegmatis; assay: Inhibition of Fatty acid synthase type 1 in Mycobacterium smegmatis mc2155 at 250 ug/ml after 2 hrs by HPLC

Structure (SMILES)	Activity [1] [nmol/min]	MIC [3] [µg/mL]	MIC [4] [µg/mL]	Activity [5] [nmol/min]	Activity [6] [nmol/min]	MIC [8] [µg/mL]	MIC [9] [µg/mL]	MIC [10] [µg/mL]	Activity [11] [nmol/min]	Activity [12] [nmol/min]	MIC [13] [µg/mL]	MIC [14] [µg/mL]	MIC [15] [µg/mL]	Activity [16] [nmol/min]	Activity [17] [nmol/min]	MIC [18] [µg/mL]	MIC [19] [µg/mL]	Activity [20] [nmol/min]	Activity [21] [nmol/min]	Activity [22] [nmol/min]	also measured
NC(=O)c1cnccn1 [PYRAZINAMIDE]	34	> 4000	> 1000	32	0.23	62.5 (≈ 508 µM)	> 4000	> 4000	100	1.2	150 (≈ 1220 µM)	150 (≈ 1220 µM)	> 4000	1.2	100	> 4000	150 (≈ 1220 µM)	0.95	0.85	65	inhibition [2]: Active; inhibition [7]: inactive; MIC [23]: > 4000 µg/mL
NC(=O)c1cnc(Cl)cn1	34	25 (≈ 159 µM)	25 (≈ 159 µM)	32	0.15	200 (≈ 1270 µM)	125 (≈ 793 µM)	125 (≈ 793 µM)	100	1.2	125 (≈ 793 µM)	125 (≈ 793 µM)	25 (≈ 159 µM)	1.2	100	25 (≈ 159 µM)	125 (≈ 793 µM)	0.95	0.85	65	Activity [24]: Active; Activity [25]: Active; MIC [23]: 25 µg/mL (≈ 159 µM)
